In ChEMBL document CHEMBL1122037, “Use of adenine nucleotide derivatives to assess the potential of exo-active-site-directed reagents as species- or isozyme-specific enzyme inactivators. 4. Interactions of adenosine 5'-triphosphate derivatives with adenylate kinases from Escherichia coli and rat tissues” (J Med Chem, 1982):

How the values were obtained:
[1] = system: Escherichia coli; experiment: Ability to inhibit Escherichia coli adenylate kinase II, activity expressed as Maximum velocity; assay type: ADME; conditions: in vitro
Method in brief: (§1)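 Coupled spectrophotometric assay (pyruvate kinase/lactate dehydrogenase, NADH oxidation) in 0.1 M Tris-HCl pH 7.6 with 2 mM MgSO4, 0.12 M KCl, 0.31 mM PEP, 0.38 mM NADH and 0.25 mM AMP. Derivatives were added as 1:1 Mg complexes. KM was obtained from linear Lineweaver-Burk plots using five or more substrate levels spanning 0.5–4.0 × KM. Inhibition was typed as competitive or noncompetitive versus ATP.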

[2] = species: Rattus norvegicus; experiment: Ability of the 1.10 mM compound to inactivate rat muscle adenylate kinase was determined, after exposing enzyme to 2.2 mM levels of ATP activity expressed as percent loss of inactivation
Method in brief: (§2)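 Rat muscle enzyme preincubated at 22 °C with the 1:1 Mg2+ complex of the derivative, alone or with added AMP or ATP. Aliquots were assayed at intervals in the coupled system containing 1 mM ATP, alongside controls lacking the derivative. Half-time of inactivation was taken from pseudo-first-order plots, or % activity loss at 5–6 h was reported.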

[3] = system: Escherichia coli; experiment: Ability to inactivate Escherichia coli adenylate kinase after exposing enzyme to 0 mM levels of MgATP at concentration of 4.5mM, pH 7.6 for 6 h; assay type: functional
Method in brief: (§3)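 E. coli B enzyme, partially purified 27-fold (fraction IV), exposed 6 h at 22 °C, pH 7.6, to the Mg2+ 1:1 complex of the ATP derivative in the Tris/MgSO4/KCl reaction buffer, with or without MgATP. Aliquots withdrawn at intervals and assayed spectrophotometrically with 1 mM ATP. Activity was compared with controls lacking the derivative. Read-out is % inactivation after 6 h.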

[4] = system: Escherichia coli; experiment: Ability to inactivate Escherichia coli adenylate kinase after exposing enzyme to 0 mM levels of MgATP at concentration of 11.8 mM, pH 7.6; method in brief: as §3
[5] = species: Rattus norvegicus; experiment: Ability to inhibit rat adenylate kinase II, activity expressed as Maximum velocity; assay type: ADME; method in brief: as §1
[6] = biological target: Adenylate kinase (Escherichia coli) (UniProt P69441); experiment: Ability to inactivate adenylate kinase was determined, after exposing enzyme to mM levels of MgATP at pH 7.6
[7] = species: Rattus norvegicus; experiment: Ability to inhibit rat adenylate kinase III, activity expressed as half-maximal velocity; assay type: ADME; method in brief: as §1
[8] = species: Rattus norvegicus; experiment: Ability to inhibit rat adenylate kinase III, activity expressed as Maximum velocity; assay type: ADME; conditions: in vitro; method in brief: as §1
[9] = species: Rattus norvegicus; experiment: Ability to inhibit rat adenylate kinase II, activity expressed as half-maximal velocity; assay type: ADME; conditions: in vitro; method in brief: as §1
[10] = biological target: Adenylate kinase (Escherichia coli) (UniProt P69441); experiment: Ability to inhibit Escherichia coli adenylate kinase II activity expressed as half maximal velocity
[11] = biological target: T1, GTP:AMP phosphotransferase AK3, mitochondrial (Rattus norvegicus, UniProt P29411); experiment: Ability to inhibit rat adenylate kinase III, activity expressed as Inhibition constant; Competitive inhibition; method in brief: as §1
[12] = biological target: Adenylate kinase 2, mitochondrial (Rattus norvegicus, UniProt P29410); experiment: Ability to inhibit rat adenylate kinase II, activity expressed as Inhibition constant; method in brief: as §1
[13] = species: Rattus norvegicus; experiment: Ability of the 1.42 mM compound to inactivate rat muscle adenylate kinase was determined, after exposing enzyme to 2.2 mM levels of ATP activity expressed as percent loss of inactivation; method in brief: as §2
[14] = system: Escherichia coli; experiment: Ability to inactivate Escherichia coli adenylate kinase after exposing enzyme to 0 mM levels of MgATP at concentration of 13.5 mM, pH 7.6; method in brief: as §3
[15] = system: Escherichia coli; experiment: Ability of 13.2 mM compound to inactivate Escherichia coli adenylate kinase was determined, after exposing enzyme to 10.7 mM levels of MgATP after 6 hr at 22 degree C; method in brief: as §3
[16] = system: Escherichia coli; experiment: Ability of 13.2 mM compound to inactivate Escherichia coli adenylate kinase was determined, after exposing enzyme to 0 mM levels of MgATP after 6 hr at 22 degree C; method in brief: as §3
[17] = biological target: T1, GTP:AMP phosphotransferase AK3, mitochondrial; experiment: Ability to inhibit rat adenylate kinase III, activity expressed as Inhibition constant; method in brief: as §1
[18] = system: Adenylate kinase, muscle isozyme (Rattus norvegicus); experiment: Ability of the 0.094 mM compound to inactivate rat muscle adenylate kinase was determined, after exposing enzyme to 1.4 mM levels of ATP activity expressed as % loss of inactivation

NCCCCCCNc1nc2c(N)ncnc2n1C1O[C@H](COP(=O)(O)OP(=O)(O)OP(=O)(O)O)[C@@H](O)[C@H]1O (stereo not given in full)
Vmax [1]: 0%

O=C(CI)NCCCCCCCNc1ncnc2c1ncn2[C@@H]1O[C@H](COP(=O)(O)OP(=O)(O)OP(=O)(O)O)[C@@H](O)[C@H]1O
Loss of inactivation [2]: 20% | Inactivation [3]: 7%

CN(CCCN(C)C(=O)CCCNc1ncnc2c1ncn2[C@@H]1O[C@H](COP(=O)(O)OP(=O)(O)OP(=O)(O)O)[C@@H](O)[C@H]1O)C(=O)CCCNC(=O)CI
Inactivation [4]: 0%

O=C(CI)NCCCCCCCCNc1ncnc2c1ncn2[C@@H]1O[C@H](COP(=O)(O)OP(=O)(O)OP(=O)(O)O)[C@@H](O)[C@H]1O
Vmax [5]: 5% | Inactivation [6]: 12% | Km [7]: 1100 µM | Vmax [8]: 6% | Km [9]: 400 µM

CN(CCCCCCN(C)c1ncnc2c1ncn2[C@@H]1O[C@H](COP(=O)(O)OP(=O)(O)OP(=O)(O)O)[C@@H](O)[C@H]1O)C(=O)CCCCCNC(=O)CI
Vmax [5]: 0% | Inactivation [10]: 1% | Ki [11]: 2.4 mM | Vmax [8]: 0% | Ki [12]: 1.9 mM

O=C(CI)NCCCC(=O)NCCCCCCNc1ncnc2c1ncn2[C@@H]1O[C@H](COP(=O)(O)OP(=O)(O)OP(=O)(O)O)[C@@H](O)[C@H]1O
Loss of inactivation [13]: 0%

O=C(CI)NCCCCCC(=O)NCCCCNc1ncnc2c1ncn2[C@@H]1O[C@H](COP(=O)(O)OP(=O)(O)OP(=O)(O)O)[C@@H](O)[C@H]1O
Inactivation [14]: 5%

NCCCCCNc1ncnc2c1ncn2C1O[C@H](COP(=O)(O)OP(=O)(O)OP(=O)(O)O)[C@@H](O)[C@H]1O (stereo not given in full)
Vmax [1]: 0%

O=C(CI)NCCCCCNc1ncnc2c1ncn2[C@@H]1O[C@H](COP(=O)(O)OP(=O)(O)OP(=O)(O)O)[C@@H](O)[C@H]1O
Vmax [5]: 21% | Inactivation [15]: 36% | Inactivation [16]: 37% | Ki [11]: 6.2 mM | Km [7]: 400 µM | Vmax [8]: 9% | Km [9]: 1000 µM

O=C(CI)NCCNc1ncnc2c1ncn2[C@@H]1O[C@H](COP(=O)(O)OP(=O)(O)OP(=O)(O)O)[C@@H](O)[C@H]1O
Vmax [5]: 5% | Ki [17]: 5.9 mM | Km [7]: 400 µM | Vmax [8]: 2% | Km [9]: 1600 µM

O=C(CI)NCCCCCCCCNc1ncnc2c1ncn2C1O[C@H](CO)[C@@H](O)[C@H]1O (stereo not given in full)
Loss of inactivation [18]: 30%
